The text below walks through data of paper PMC12399198 (Acta Pharmaceutica Sinica. B, 2025).

Peptide text beside a SMILES is read from it. * marks the point of attachment. Cbz = O=C(OCc1ccccc1)*

Experiment [1] relates to OVA-induced AR mouse model. Nature of the experiment: OVA-induced AR mouse model. Particulars: OVA-induced AR mice. It is filed as in vivo. An outline of the steps:
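Male C57BL/6 mice, 6 weeks old, sensitised i.p. with OVA/alum (1:1) weekly for 3 weeks. Then challenged i.n. with OVA 2 mg/20 µL daily for 7 days. Test compound given i.n. at 0, 5, 10 or 20 mg/kg in 5% DMSO/45% PEG400/50% PBS, once daily, 6 h before each challenge; dexamethasone 1 mg/kg as reference. Sneezes and nasal rubs counted blinded for 10 min, starting 10 min after challenge; n = 8.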

A further experiment deals with Keap1 (Homo sapiens, UniProt Q14145). The experiment is described as follows: Keap1 degradation in MDA-MB-231 cells. It is filed as cell-based. Conditions: 24 h, dose-dependent.
Chain of Keap1 (Q14145 whole entry): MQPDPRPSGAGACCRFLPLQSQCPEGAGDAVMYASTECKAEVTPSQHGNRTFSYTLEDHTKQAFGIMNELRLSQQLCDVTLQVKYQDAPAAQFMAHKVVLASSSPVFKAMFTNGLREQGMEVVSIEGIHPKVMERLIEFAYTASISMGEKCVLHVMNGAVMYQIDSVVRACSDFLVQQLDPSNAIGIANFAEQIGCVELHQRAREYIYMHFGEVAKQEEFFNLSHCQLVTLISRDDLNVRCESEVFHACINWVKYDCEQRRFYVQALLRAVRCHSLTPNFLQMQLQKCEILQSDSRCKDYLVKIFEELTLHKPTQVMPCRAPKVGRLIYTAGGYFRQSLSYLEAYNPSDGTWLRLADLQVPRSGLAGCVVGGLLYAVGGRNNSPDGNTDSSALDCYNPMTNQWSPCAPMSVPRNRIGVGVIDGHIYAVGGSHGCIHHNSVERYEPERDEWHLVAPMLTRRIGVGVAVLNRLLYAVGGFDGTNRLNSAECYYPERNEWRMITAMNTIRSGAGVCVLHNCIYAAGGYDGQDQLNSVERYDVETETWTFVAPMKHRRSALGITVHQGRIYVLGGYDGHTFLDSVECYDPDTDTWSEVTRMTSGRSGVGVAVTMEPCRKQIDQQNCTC

As to `C[C@@H]1C[C@H]2[C@@H]3CCC4=CC(=O)C=C[C@]4(C)[C@@]3(F)[C@@H](O)C[C@]2(C)[C@@]1(O)C(=O)CO` [DEX, Dexamethasone], the “allergic nasal symptoms (number of nasal rubbing and sneezing every 10 min)” value in experiment [1] (i.n. daily for 7 days, 8 at 5, 10, 20 mg/kg, DEX 1 mg/kg) is reported as “decreased”. Besides, in experiment [1] (DEX or high dose of 8), the “CD45+ cells in nasal mucosa (IHC staining)” value was “reduced” and the “eosinophil infiltration within the nasal mucosa (Giemsa staining)” value was “significantly reduced”.
On to `CC(C)C[C@@H](C=O)NC(=O)[C@H](CC(C)C)NC(=O)[C@H](CC(C)C)NC(=O)OCc1ccccc1` [MG132] (Cbz-Leu-Leu-Leu-aldehyde), for which, on Keap1, the “effect on Keap1 levels” value was “decreasing Keap1 levels”.
